Results gathered from unrelated publications.
Target: Serine/threonine-protein kinase PAK 3 (PAK3, Homo sapiens, UniProt O75914)

The remaining activity of `COc1cc(Cl)c(C(=O)N[C@@H](CN[C@H]2CC[C@@H](N)CC2)Cc2ccc(C#N)cc2)cc1-c1ccc(CN[C@H](C)c2ccc(C)cc2)o1` is reported as 101% (enzyme activity; inhibitor; 1 µM).
For `O=C(Nc1cnn(-c2csc(C(=O)NC3COC3)c2)c1)Nc1c(F)cccc1Cl`, the remaining activity was 64.2% (enzyme activity; inhibitor; 5 µM).
With `N[C@H]1CCN(c2nccc(-c3cnn4ncccc34)n2)C1` the remaining binding was 100% (binding; 1 µM).
For `Cc1nc(C2CCN(C(=O)c3ccc(OC(F)(F)F)cc3N)CC2)c2ncc(N3CCN(C)CC3)cc2n1`, the remaining binding was 100% (cell-free assay; competition with immobilised ligand; 1 µM).
The activity vs control of `Cc1ccc(C(=O)NCc2ccsc2)cc1C#Cc1cn(C(C)C)c2ncnc(N)c12` is reported as 78% (enzyme activity; inhibitor; 1 µM).
`CNC(=O)Nc1ccc2c(c1)CC[C@@]21OC(=O)N(CC(=O)N(Cc2ccc(F)cc2)[C@@H](C)C(F)(F)F)C1=O` has a remaining binding of 91% (cell-free assay; competition with immobilised ligand; 1 µM).
With `COc1cc2ncnc(Nc3ccc(Oc4ccccc4)c(C)c3C)c2cc1OC` the inhibition was 10% (enzyme activity; inhibitor; 1 µM).
`CN1CC(Oc2cnc(C#N)cc2-c2ccn3nc(NC(=O)C4CC4)cc3c2)C1` gave an inhibition of -10% (enzyme activity; inhibitor; 1 µM).
`O=C(N[C@H]1CCCCC/C=C\C2C[C@@]2(C(=O)O)NC(=O)[C@@H]2C[C@@H](Oc3ccncc3)CN2C1=O)OC1CCCC1` (stereo partly shown) gave a remaining binding of 88% (binding; competition with immobilised ligand; 1 µM).
The inhibition of `Cc1ccc(Nc2nccc(N(C)c3ccc4c(C)n(C)nc4c3)n2)cc1S(N)(=O)=O` is reported as 29% (enzyme activity; inhibitor; 0.3 µM).
With `CCCS(=O)(=O)Nc1ccc(F)c(C(=O)c2c[nH]c3ncc(-c4ccc(Cl)cc4)cc23)c1F` the inhibition was under 20% (enzyme activity; inhibitor; 1 µM).
With `Clc1ccc(Nc2nnc(Cc3ccncc3)c3ccccc23)cc1` the remaining signal was 107% (cell-free assay; 0.5 µM).
The inhibition of `COc1ccccc1N1CCN(c2ncnc3[nH]nc(Br)c23)CC1` is reported as -12% (enzyme activity; inhibitor; 1 µM).
The remaining signal of `N#CCCc1ccc2c(c1)-c1[nH]c3ccc([N+](=O)[O-])cc3c1CC(=O)N2` is reported as 97.1% (cell-free assay; 0.5 µM).
The remaining binding of `N#CC1(c2ccccn2)CCN(Cc2cc(C(=O)N3CCCC3)c(=O)n3ccccc23)CC1` is reported as 100% (cell-free assay; competition with immobilised ligand; 1 µM).
`C[S+]([O-])c1ccc(-c2nc(-c3ccncc3)c(-c3ccc(F)cc3)[nH]2)cc1` (stereo not shown) gave a remaining signal of 102% (cell-free assay; 0.5 µM).
With `CNC(=O)c1cc(Oc2ccc(NC(=O)Nc3ccc(Cl)c(C(F)(F)F)c3)cc2)ccn1` the inhibition was 74% (enzyme activity; inhibitor; 10 µM).
`CCCOc1ccc([C@H]2[C@H](C(=O)O)[C@@H](c3ccc4c(c3)OCO4)CN2CC(=O)Nc2c(CC)cccc2CC)cc1` gave a remaining binding of 100% (cell-free assay; competition with immobilised ligand; 1 µM).
With `COc1cc2c(Nc3ccc(Br)cc3F)ncnc2cc1OCC1CCN(C)CC1` the remaining signal was 103% (cell-free assay; 0.5 µM).
